Calls of active or inactive are those of the source. The calls are words filed in the database; no cut-off is given here.
Columns and labels:
SH-SY5Y [1] = experiment: Neuroprotective activity against amyloid beta (1 to 42)-induced neurodegeneration in human SH-SY5Y cells assessed as cell viability at 10 uM preincubated for 4 hrs followed by amyloid beta (1 to 42) addition and measured after 48 hrs by MTS assay (reference value: 60.4%); assay type: functional; settings: for viability at 10 µM: read-out: Activity
SH-SY5Y [2] = experiment: (§1) Neurotoxicity against human SH-SY5Y cells assessed as cell viability at 10 to 40 uM after 24 hrs […] relative to control; assay type: toxicity, cell-based; settings: sh-sy5y, 24 h, 40 µM
HEK293 [3] = experiment: Inhibition of erastin-induced ferroptosis in HEK293 cells preincubated for 4 hrs followed by erastin stimulation and measured at next day by MTS assay; assay type: functional, cell-based, Homo sapiens
Outline: (§2)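 HEK-293 cells grown in DMEM with 10 % FBS, 1 % pen/strep and 1 mM sodium pyruvate, 37 °C, 5 % CO2. Seeded 5000/well for 24 h. Compounds at a range of concentrations added 4 h before ferroptosis induction with (1S,3R)-RSL3 (500 nM) or erastin (10 μM). MTS viability read 24 h after induction, normalized to vehicle. IC50 taken as the mean of ≥3 experiments.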

HEK293 [4] = experiment: Inhibition of (1S,3R)-RSL3-induced ferroptosis in HEK293 cells preincubated for 4 hrs followed by (1S,3R)-RSL3 stimulation and measured at next day by MTS assay; settings: Homo sapiens
SH-SY5Y [5] = experiment: Neuroprotective activity against amyloid beta (1 to 42)-induced neurodegeneration in human SH-SY5Y cells assessed as increase in cell viability at 1 uM preincubated for 4 hrs followed by amyloid beta (1 to 42) addition after 48 hrs by micrograph method; assay type: functional, cell-based
Outline: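 SH-SY5Y cells pretreated with compound (1 μM), then exposed to Aβ1-42 (10 μM) for 48 h. Cell morphology and clumping assessed by light micrographs against vehicle and Aβ-alone cells.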

SH-SY5Y [6] = experiment: Inhibition of amyloid beta (1 to 42)-induced lipid peroxidation in human SH-SY5Y cells at 10 uM incubated for 48 hrs by BODIPY-C11'581/591 probe-based flow cytometric analysis; assay type: functional, cell-based
Outline: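 SH-SY5Y seeded 2×10^4/well and adhered 24 h, then given compound with Aβ1-42 for 48 h. Stained with BODIPY-C11 581/591 (1 μM) for 30 min at 37 °C in the dark. Flow cytometry at ex 488, em 525±25 nm, 10,000 events. Untreated, DEM (1 mM) and Aβ-alone controls.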

SH-SY5Y [7] = experiment: Neuroprotective activity against amyloid beta (1 to 42)-induced neurodegeneration in human SH-SY5Y cells assessed as cell viability at 0.5 uM preincubated for 4 hrs followed by amyloid beta (1 to 42) addition and measured after 48 hrs by MTS assay (reference value: 55.1%); assay type: functional; settings: read-out: Activity
SH-SY5Y [8] = experiment: Neuroprotective activity against amyloid beta (1 to 42)-induced neurodegeneration in human SH-SY5Y cells assessed as cell viability at 1 uM preincubated for 4 hrs followed by amyloid beta (1 to 42) addition and measured after 48 hrs by MTS assay (reference value: 55.1%); assay type: functional; settings: read-out: Activity
[9] = biological target: Amyloid-beta precursor protein (Homo sapiens) (UniProt P05067); experiment: Inhibition of HFIP-pretreated amyloid beta (1 to 42 residues) (unknown origin) self aggregation at 25 uM after 7 days by ThT-based fluorometric method relative to control
Amyloid-beta precursor protein (Homo sapiens), sequence (P05067 whole entry, the tested form may be a part): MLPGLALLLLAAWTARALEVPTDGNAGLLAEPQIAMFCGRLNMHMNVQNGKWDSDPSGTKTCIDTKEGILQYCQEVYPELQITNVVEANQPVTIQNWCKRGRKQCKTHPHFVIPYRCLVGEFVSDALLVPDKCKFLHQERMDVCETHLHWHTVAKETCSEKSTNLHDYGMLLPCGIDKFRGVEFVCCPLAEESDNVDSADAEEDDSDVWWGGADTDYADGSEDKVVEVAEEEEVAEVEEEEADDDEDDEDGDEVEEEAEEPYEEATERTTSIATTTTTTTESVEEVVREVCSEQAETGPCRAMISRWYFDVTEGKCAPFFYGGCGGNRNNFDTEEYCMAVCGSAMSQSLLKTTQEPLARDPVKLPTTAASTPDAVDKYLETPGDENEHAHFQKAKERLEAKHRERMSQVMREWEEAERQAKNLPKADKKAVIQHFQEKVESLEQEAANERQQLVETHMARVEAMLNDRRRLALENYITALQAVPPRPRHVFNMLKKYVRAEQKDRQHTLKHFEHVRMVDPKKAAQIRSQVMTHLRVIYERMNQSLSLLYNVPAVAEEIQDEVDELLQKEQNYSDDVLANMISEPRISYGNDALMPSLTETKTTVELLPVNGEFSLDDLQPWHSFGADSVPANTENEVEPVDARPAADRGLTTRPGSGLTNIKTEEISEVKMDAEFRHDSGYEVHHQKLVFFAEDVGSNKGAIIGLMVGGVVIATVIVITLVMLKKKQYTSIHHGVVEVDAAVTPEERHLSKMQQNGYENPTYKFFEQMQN
Outline: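 Aβ1-42 (25 μM) incubated with or without inhibitor (25 μM, 1:1) in 10 mM phosphate buffer pH 7.4 with 100 mM NaCl at 37 °C for 7 days. Inhibitor-only blanks included. Samples diluted in 50 mM glycine-NaOH pH 8.0 containing 5 μM ThT, fluorescence read at ex 440/em 485 nm. % inhibition = (1−IFi/IFc)×100 after background subtraction, triplicate.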

[10] = as §1; assay type: toxicity, cell-based; settings: SH-SY5Y cells, read-out: Activity
SH-SY5Y [11] = experiment: Inhibition of RSL3-induced lipid peroxidation in human SH-SY5Y cells at 10 uM incubated for 24 hrs by BODIPY-C11'581/591 probe-based flow cytometric analysis; assay type: functional, cell-based
Outline: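 SH-SY5Y seeded 2×10^4/well and adhered 24 h, then given compound plus RSL3 (500 nM) for 24 h. Stained with BODIPY-C11 581/591 (1 μM) for 30 min at 37 °C in the dark. Flow cytometry at ex 488, em 525±25 nm, 10,000 events. Controls: untreated (negative), DEM 1 mM, and RSL3 alone.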

HEK293 [12] = experiment: Inhibition of (1S,3R)-RSL3-induced ferroptosis in HEK293 cells preincubated for 4 hrs followed by erastin stimulation and measured at next day by MTS assay; assay type: functional, cell-based, Homo sapiens; outline: as §2
[13] = Homo sapiens, HEK293, read-out: IC50

Structure (SMILES) | viability at 10 µM (SH-SY5Y [1]) [%] | Activity (SH-SY5Y [2]) | viability at 0.5 µM (SH-SY5Y [7]) [%] | viability at 1 µM (SH-SY5Y [8]) [%] | inhibition [9] | other results
Cc1cccc(/C=C/C(=O)c2ccc(O)c(O)c2O)c1 | 96.5 to 106 | Non-Toxic | 66.7 to 73.8 | 70.8 to 77.5 | 70.3 to 76.3% | IC50 (HEK293 [3]; [13]): 3.81 µM; IC50 (HEK293 [4]): 0.45 µM; Activity (SH-SY5Y [5]): Active; inhibition (SH-SY5Y [6]): Active
Cc1cccc(/C=C/C(=O)c2cccc(O)c2)c1 | – | – | – | – | inactive | viability at 24 h, up to 40 µM [10]: 73.6 to 77.4%
COCOc1ccc(C(=O)/C=C/c2ccc(OC)cc2)c(O)c1OCOC | 72 to 84.9 | Non-Toxic | – | – | 16.4% | –
O=C(/C=C/c1cccc(Cl)c1)c1ccc(O)c(O)c1O | 96.5 to 106 | Non-Toxic | 66.7 to 73.8 | 70.8 to 77.5 | 70.3 to 76.3% | IC50 (HEK293 [3]; [13]): 3.15 µM; IC50 (HEK293 [4]): 0.86 µM; Activity (SH-SY5Y [5]): Active; inhibition (SH-SY5Y [11]): Active
COc1ccc(/C=C/C(=O)c2ccc(O)c(O)c2O)cc1 | 96.5 to 106 | Non-Toxic | 66.7 to 73.8 | 70.8 to 77.5 | 70.3 to 76.3% | IC50 (HEK293 [3]; [13]): 3.88 µM; IC50 (HEK293 [4]): 1.77 µM; Activity (SH-SY5Y [5]): Active; inhibition (SH-SY5Y [11]): Active
COc1cc(/C=C/C(=O)CC(=O)/C=C/c2ccc(O)c(OC)c2)ccc1O [CURCUMIN] | 76 | – | – | – | – | –
COc1ccc(/C=C/C(=O)c2cccc(O)c2)cc1OC | – | Non-Toxic | – | – | inactive | –
COCOc1ccc(C(=O)/C=C/c2cccc(Cl)c2)c(O)c1OCOC | 72 to 84.9 | Non-Toxic | – | – | 16.4% | –
COCOc1ccc(C(=O)/C=C/c2cccc(C)c2)c(O)c1OCOC | 72 to 84.9 | Non-Toxic | – | – | 16.4% | –
COc1ccc(/C=C/C(=O)c2cc(O)cc(O)c2)cc1 | – | Non-Toxic | – | – | 19% | Activity (SH-SY5Y [1]): Active
O=C(O[C@@H]1Cc2c(O)cc(O)cc2O[C@@H]1c1cc(O)c(O)c(O)c1)c1cc(O)c(O)c(O)c1 [EPIGALOCATECHIN GALLATE] | 92.5 | – | 60.1 | 63 | 52.9% | IC50 (HEK293 [3]; hek293): Not Active; IC50 (HEK293 [12]): Not Active
Cc1cccc(/C=C/C(=O)c2cc(O)cc(O)c2)c1 | – | Non-Toxic | – | – | 27.2% | Activity (SH-SY5Y [1]): Active
